High-throughput results (PubChem)
Pf Dd2 growth: blocks growth of Plasmodium falciparum Dd2 parasites. P. falciparum Dd2 growth, SYBR Green, 72 h; hits give low values. 94,000 compounds, 2.3% hits. activity change, % at 10 µM. AID 1159554; in the data active = activity change below about -80%; inconclusive = no clear call, values can overlap the other calls
KDM4C inh: KDM4C (human) demethylase inhibition | Q9H3R0 | GST-KDM4C 2-372, H3K9me3 peptide, LANCE TR-FRET | inhibition, % at 12.5 µM | 96,000 compounds, 0.15% hits;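 active = mean replicate inhibition above about 25%, with at least 55% of replicates also reaching it, limit read from the data, passing the limit was not always enough; inconclusive = only one of those two conditions met; inactive = neither condition met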
Target sequence (Q9H3R0 2-372 limits assumed): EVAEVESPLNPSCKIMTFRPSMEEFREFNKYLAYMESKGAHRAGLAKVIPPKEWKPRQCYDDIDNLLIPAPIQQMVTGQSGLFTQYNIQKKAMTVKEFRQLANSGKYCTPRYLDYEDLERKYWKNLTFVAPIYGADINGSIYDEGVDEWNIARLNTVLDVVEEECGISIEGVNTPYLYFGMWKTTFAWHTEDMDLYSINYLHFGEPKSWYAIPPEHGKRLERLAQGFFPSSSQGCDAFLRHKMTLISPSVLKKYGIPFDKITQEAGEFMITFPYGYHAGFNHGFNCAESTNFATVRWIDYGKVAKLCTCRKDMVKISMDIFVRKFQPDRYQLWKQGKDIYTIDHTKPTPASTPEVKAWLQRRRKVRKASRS
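Material: N-terminal GST-fused human GASC-1 (KDM4C) fragment, residues 2-372. Input: 10 nM enzyme. Incubation: enzyme reaction 30 min, then detection 60 min, both room temperature. Doses: one test concentration per compound. Read-out basis: inhibition from TR-FRET ratio decrease. Detection: LANCE TR-FRET, excitation 340 nm, emissions 618 and 671 nm.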
IDH1 R132H inh: blocks human IDH1 R132H reductase activity; diaphorase/resazurin fluorescence, 60 min; inhibition, % at 10 µM; 70,000 compounds, 0.18% hits; in the data active = inhibition above about 34%; inconclusive = no clear call, values can overlap the other calls; inactive = below about 11%;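 also: 0% = DMSO and 100% = no enzyme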
Target sequence (O75874 whole entry R132H): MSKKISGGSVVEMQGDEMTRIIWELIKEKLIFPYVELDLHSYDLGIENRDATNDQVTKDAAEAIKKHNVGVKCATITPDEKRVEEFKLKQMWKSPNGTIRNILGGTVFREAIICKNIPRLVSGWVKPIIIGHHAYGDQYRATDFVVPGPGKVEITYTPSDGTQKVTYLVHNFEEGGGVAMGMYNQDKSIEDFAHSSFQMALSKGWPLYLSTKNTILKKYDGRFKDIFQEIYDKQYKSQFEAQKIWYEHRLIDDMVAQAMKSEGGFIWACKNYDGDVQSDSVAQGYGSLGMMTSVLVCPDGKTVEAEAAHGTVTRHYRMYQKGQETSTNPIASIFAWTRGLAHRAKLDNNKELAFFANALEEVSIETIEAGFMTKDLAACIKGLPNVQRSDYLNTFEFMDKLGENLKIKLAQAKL
T cruzi growth-1: blocks T. cruzi growth in NIH3T3 culture; T. cruzi beta-gal in NIH3T3, GalScreen luminescence, 90 h; inhibition, % at 8.34 µM; AID 624255; 77,000 compounds, 5.9% hits;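 active = mean inhibition above about 93%, with at least 55% of replicates each passing it, limit read from the data, passing the limit was not always enough; inconclusive = only one of those two conditions holds; inactive = neither condition holds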
T cruzi growth-2: blocks T. cruzi growth in NIH3T3 host cells. shares compounds with T cruzi growth-1. T. cruzi beta-gal in NIH3T3, GalScreen luminescence, 90 h. inhibition, % at 8.35 µM. 5,600 compounds, 72% hits. AID 651739;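 active = mean replicate inhibition above about 95% and at least 55% of replicates individually reaching it, limit read from the data; inconclusive = only one of the two criteria is met; inactive = neither criterion is met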
T cruzi growth-3: Trypanosoma cruzi proliferation inhibition | shares compounds with T cruzi growth-1 | T. cruzi beta-gal in NIH3T3, GalScreen luminescence, 90 h | inhibition, % at 2.09 µM | 5,600 compounds, 21% hits;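 active = mean inhibition above about 95%, with at least 55% of replicates also reaching it, limit read from the data; inconclusive = meets just one of the two conditions; inactive = meets neither condition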;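 also: plate controls were neutral control median for no effect and positive control median for full effect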
3T3 cytotox: cytotoxicity in mouse NIH/3T3 fibroblasts | shares compounds with T cruzi growth-1 | NIH/3T3 viability, CellTiter-Glo ATP luminescence, 90 h | cytotoxicity (signal decrease), % at 8.35 µM | 5,600 compounds, 14% hits;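 active = mean signal decrease across replicates above about 35% based on untreated-well scatter, with enough replicates individually passing, limit read from the data; inconclusive = no rule stated though some were filed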;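 also: 0% = median of neutral control wells and 100% = median of positive control wells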
3T3 cytotox 2: cytotoxicity in mouse NIH/3T3 fibroblasts; shares compounds with T cruzi growth-1; NIH/3T3 viability, CellTiter-Glo ATP luminescence, 90 h; inhibition, % at 24.9 µM; 5,600 compounds, 56% hits; AID 651744;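 active = mean loss of cell viability signal at or above a set limit, and enough replicates individually reaching it; inconclusive = meets only the mean limit or only the replicate share; inactive = meets neither condition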;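 also: 0% = median of neutral control wells and 100% = median of positive control wells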
An asterisk follows results filed as active; ? = inconclusive; nt = no result shown. A selection: hits, their analogues and other compounds. The true share with any hit is near 5.8%.

SMILES	Pf Dd2 growth	KDM4C inh	IDH1 R132H inh	T cruzi growth-1	T cruzi growth-2	T cruzi growth-3	3T3 cytotox	3T3 cytotox 2
Cc1cccc(-c2ccc([C@H]3[C@@H](CO)N4CCCCN(Cc5ccncc5)C[C@H]34)cc2)c1	-51.2	2.7	nt	86.1	nt	nt	nt	nt
COc1ccccc1CNC(=O)C[C@H]1C[C@H]2c3cc(NC(=O)CC4CC4)ccc3O[C@H]2[C@H](CO)O1	-18.4	-0.4	-0.1	-15.9	nt	nt	nt	nt
C[C@H](CO)N1C[C@H](C)[C@@H](CN(C)Cc2ccc(C(=O)Nc3ccccc3N)cc2)Oc2c(NC(=O)c3nc4ccccc4s3)cccc2C1=O	-89.2*	-1.6	nt	106.5*	108.4*	84.7	-31.1	11.3
Cc1ccccc1S(=O)(=O)N1CC[C@@H]2[C@H]1c1cc(-c3ccc(C#N)cc3)ccc1N[C@@H]2CO	8.9	1.6	nt	101.2*	103.6*	44.7	15.6	42.4*
CCS(=O)(=O)N1CCCCN2[C@H](CO)[C@@H](c3ccc(-c4ccccc4F)cc3)[C@H]2C1	-15.2	-0.5	nt	84.4	nt	nt	nt	nt
Cc1ccc(S(=O)(=O)N(C)C[C@H]2OCCCC[C@H](C)Oc3ccc(NC(=O)NC4CCCCC4)cc3C(=O)N([C@H](C)CO)C[C@@H]2C)cc1	-66.5	1.1	0.8	112.0*	108.8*	30.0	-2.9	4.9
CO[C@H]1CN(C)C(=O)c2ccc(NC(=O)C3CCC3)cc2OC[C@@H](C)N(CC2CCCCC2)C[C@@H]1C	-65.7	-0.6	0.4	?	107.0*	23.5	-12.3	103.3*
Cc1ccc(S(=O)(=O)Nc2ccc3c(c2)C(=O)N([C@H](C)CO)C[C@@H](C)[C@@H](CN(C)Cc2ccc4c(c2)OCO4)OCCCC[C@@H](C)O3)cc1	-74.4	-1.7	1.6	?	105.4*	81.3	29.4	102.0*
COc1ccc(Cl)cc1NC(=O)CN(c1cc(Cl)c(Cl)cc1Cl)S(C)(=O)=O	nt	nt	-0.4	nt	nt	nt	nt	nt
COCCN(C[C@@H]1N[C@@H](CO)[C@H]1c1ccc(-c2cccc(F)c2)cc1)C(C)=O	8.0	0.9	nt	?	27.4	-2.9	-12.1	13.7
COc1ccccc1-c1ccc2c(c1)O[C@H](CN(C)C(=O)c1ccncc1)[C@@H](C)CN([C@H](C)CO)S2(=O)=O	5.6	0.9	1.6	66.9	nt	nt	nt	nt
CC(C)(C)[S@](=O)N1Cc2cc(C(=O)NCc3ccc4c(c3)OCO4)nc(-c3cccc(-c4cccnc4)c3)c2[C@@H]1CCO	-56.1	1.2	-1.4	94.8	nt	nt	nt	nt
C[C@H](CO)N1C[C@H](C)[C@H](CN(C)S(=O)(=O)c2cccc(F)c2)Oc2ncc(C#Cc3ccc(C(F)(F)F)cc3)cc2C1=O	-79.4	-0.4	-3.9	?	101.4*	109.3*	25.0	36.3*
O=C(NC[C@@H]1N[C@@H](CO)[C@@H]1c1ccc(-c2ccccc2F)cc1)c1ccccn1	-17.1	-3.4	nt	102.2*	44.7	13.3	-9.7	-6.8
CCC(=O)Nc1ccc2c(c1)OC[C@@H](C)N(Cc1ccncc1)C[C@H](C)[C@@H](OC)CN(C)C2=O	13.3	1.3	-0.4	22.7	nt	nt	nt	nt
CN(C)C(=O)c1ccc(-c2ccc([C@@H]3[C@H](CO)N4CCCCN(C(=O)C5CCC5)C[C@@H]34)cc2)cc1	12.2	nt	nt	105.9*	103.0*	?	16.3	13.5
CO[C@@H](CN(C)S(=O)(=O)c1cccc(Cl)c1)[C@H](C)CN([C@@H](C)CO)S(=O)(=O)c1ccc(Cl)cc1	-13.3	-0.2	-0.4	102.7*	?	23.0	?	75.6*
COc1ccc(CN(C)C[C@@H]2Oc3ccc(NC(=O)Nc4ccccc4)cc3C(=O)N([C@@H](C)CO)C[C@@H]2C)cc1	12.9	-0.2	0.3	15.3	nt	nt	nt	nt
O=C(NCc1ccc(F)cc1)[C@H]1[C@H](CO)[C@H]2Cn3c(cccc3=O)[C@@H]1N2Cc1cccnc1	11.2	-1.3	nt	99.1*	89.3	-13.3	-3.4	-11.0
N#C[C@@H]1[C@@H](c2ccc(-c3cncnc3)cc2)[C@H](CO)N1C(=O)C1CCC1	6.1	-2.3	nt	102.7*	77.0	40.9	2.8	1.9
COc1ccc(-c2ccc([C@@H]3[C@H]4CN(C(=O)c5ccc6c(c5)OCO6)CCCCN4[C@H]3CO)cc2)cc1	-46.5	0.1	nt	112.4*	100.7*	82.3	22.8	104.5*
CCCCN(CCCC)c1ccc(/C=N/NC(=O)CCCCC(=O)NO)cc1	nt	nt	3.0	nt	nt	nt	nt	nt
C[C@@H]1CN([C@@H](C)CO)C(=O)c2cc(NC(=O)Nc3ccc(C(F)(F)F)cc3)ccc2O[C@H]1CN(C)Cc1ccc(-c2ccccc2)cc1	-41.9	0.7	0.2	104.3*	102.0*	80.5	10.2	105.0*
COc1ccc(-c2ccc([C@@H]3[C@@H](CO)N4CCCCN(C(=O)c5ccc6c(c5)OCO6)C[C@H]34)cc2)cc1	-22.8	-0.9	nt	98.0*	79.2	33.3	21.1	97.8*
C[C@@H]1CN([C@H](C)CO)C(=O)Cc2cc(N(C)C)ccc2O[C@@H]1CN(C)Cc1ccc(Oc2ccccc2)cc1	0.9	0.6	1.5	40.1	nt	nt	nt	nt
SMILES	Pf Dd2 growth	KDM4C inh	IDH1 R132H inh	T cruzi growth-1	T cruzi growth-2	T cruzi growth-3	3T3 cytotox	3T3 cytotox 2
CN(C)CC#Cc1ccc([C@H]2[C@@H](CO)N3CCCCN(C(=O)c4ccc5c(c4)OCO5)C[C@H]23)cc1	-3.2	1.7	nt	21.0	nt	nt	nt	nt
O=C(C1CCCCC1)N1CC(=O)N2[C@H](C1)[C@@H](c1ccc(C#CCc3ccccc3)cc1)[C@@H]2CO	-66.1	0.2	nt	nt	nt	nt	nt	nt
Cc1ccc(-c2cnc3c(c2)C(=O)N([C@@H](C)CO)C[C@H](C)[C@@H](CN(C)CC2CCCC2)O3)cc1	-69.3	-1.5	-0.6	102.9*	107.7*	43.2	?	104.5*
CC(C)CC#Cc1ccc2c(c1)O[C@@H](CN(C)C(=O)NC(C)C)[C@@H](C)CN([C@@H](C)CO)S2(=O)=O	-3.4	-2.1	-0.3	54.7	nt	nt	nt	nt
N#C[C@@H]1[C@@H](c2ccc(C#CC3CC3)cc2)[C@@H](CO)N1C(=O)Cc1ccccn1	-9.3	-0.9	nt	86.0	nt	nt	nt	nt
C[C@H]1CN([C@@H](C)CO)S(=O)(=O)c2ccc(-c3ccncc3)cc2O[C@@H]1CN(C)Cc1ccncc1	-36.1	0.1	nt	100.0*	96.2*	97.2*	30.4	64.9*
C[C@H](CO)N1C[C@H](C)[C@H](CN(C)S(=O)(=O)c2ccc(Cl)cc2)OCCCC[C@H](C)Oc2ccc(N(C)C)cc2C1=O	-57.7	-0.9	0.4	100.2*	109.7*	47.1	2.7	12.4
OC[C@H]1[C@H](c2ccc(C#Cc3cccnc3)cc2)[C@@H]2CN(Cc3ccccc3F)CCCCN12	-71.4	-0.2	nt	112.0*	111.0*	51.9	28.2	103.3*
